Data set [1] concerns the target T1, Induced myeloid leukemia cell differentiation protein Mcl-1 (Homo sapiens, UniProt Q07820). The experiment in a line: Binding affinity to his-tagged Mcl-1 (unknown origin) expressed in Escherichia coli BL21 (DE3) cells by ITC analysis. A digest of the protocol: (§1)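 Isothermal titration calorimetry at 25 °C in 20 mM Tris pH 8.0, 150 mM NaCl, 1% DMSO; twelve 3 μL injections of 300 μM ligand into 30 μM protein. Heats corrected against buffer-only titrations run the same way, and Kd obtained by integrating the raw data and fitting to a one-site model.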
A general note: ITC needs no label: the signal is the heat of the interaction.

Data set [2] has as its target Induced myeloid leukemia cell differentiation protein Mcl-1 (Homo sapiens, UniProt Q07820, R263A). The experiment in a line: Binding affinity to his-tagged Mcl-1 R263A mutant (unknown origin) expressed in Escherichia coli BL21 (DE3) cells by ITC analysis. In short, it runs like this: as §1
Data set [3] addresses Bcl-2-like protein 1 (Homo sapiens, UniProt Q07817). The experiment in a line: Binding affinity to Bcl-xL (unknown origin).
The subject of data set [4] is NCI-H23. The experiment in a line: Ratio of IC50 for human HL60 cells to IC50 for human NCI-H23 cells. The format is functional.
The nature of data set [5]: Solubility of the compound in 9:1 ratio of water:ethanol by HPLC analysis. It is filed as physicochemical. Conditions: 9:1 water:ethanol.
A short description of data set [6]: Solubility of the compound in 100 % ethanol by HPLC analysis. It is filed as physicochemical.
The target of data set [7] is T1, Induced myeloid leukemia cell differentiation protein Mcl-1. The data set can be described thus: Binding affinity to Mcl-1 (unknown origin) by two-dimensional [15N/1H] NMR analysis.
Data set [8] has as its target Apoptosis regulator Bcl-2 (Homo sapiens) (UniProt P10415). The experiment in a line: Binding affinity to recombinant human Bcl-2.
The test system of data set [9] is NCI-H23. The experiment in a line: Induction of apoptosis in human NCI-H23 cells after 48 hrs by annexin V flow cytometry. Conditions: NCI-H23, 48 h. It is filed as functional, cell-based. A digest of the protocol:
(§2)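 Cells exposed to graded concentrations of ligand for 48 h; percentage of apoptotic cells measured by Annexin V flow cytometry, and IC50 taken from the concentration–response.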
Background: A flow cytometer gives signals particle by particle.

Data set [10] concerns H22. The data set can be described thus: Induction of apoptosis in mouse H22 cells after 48 hrs by annexin V flow cytometry. It is filed as functional, cell-based. As to conditions: H22, 48 h. In short, it runs like this: as §2
Data set [11] relates to MCF7. The experiment in a line: Induction of apoptosis in human MCF7 cells after 48 hrs by annexin V flow cytometry. It is filed as functional, cell-based. Conditions: MCF7, 48 h. A digest of the protocol:
as §2

Data set [12] deals with HL-60. The data set can be described thus: Induction of apoptosis in human HL60 cells after 48 hrs by annexin V flow cytometry. Conditions: HL-60, 48 h. It is filed as functional, cell-based. In short, it runs like this:
as §2

Converted amounts (≈) assume the structure as drawn. The source made the active and inactive calls. No cut-off for these calls is given here.

Chain of Induced myeloid leukemia cell differentiation protein Mcl-1 (Homo sapiens, UniProt Q07820, R263A) (Q07820 whole entry R263A): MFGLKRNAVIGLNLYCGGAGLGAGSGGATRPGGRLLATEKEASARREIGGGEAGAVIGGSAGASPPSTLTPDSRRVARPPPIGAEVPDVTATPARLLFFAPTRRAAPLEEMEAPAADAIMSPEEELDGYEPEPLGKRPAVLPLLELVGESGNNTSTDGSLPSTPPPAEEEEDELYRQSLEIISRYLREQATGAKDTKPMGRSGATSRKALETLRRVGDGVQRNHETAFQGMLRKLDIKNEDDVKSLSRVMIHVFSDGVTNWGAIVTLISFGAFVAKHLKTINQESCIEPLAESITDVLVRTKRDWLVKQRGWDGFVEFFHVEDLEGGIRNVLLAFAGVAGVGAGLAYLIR
T1 sequence (Q07820 whole entry): as the sequence (Q07820 whole entry R263A) above, with A263R counted along it
Chain of Bcl-2-like protein 1 (Q07817 whole entry): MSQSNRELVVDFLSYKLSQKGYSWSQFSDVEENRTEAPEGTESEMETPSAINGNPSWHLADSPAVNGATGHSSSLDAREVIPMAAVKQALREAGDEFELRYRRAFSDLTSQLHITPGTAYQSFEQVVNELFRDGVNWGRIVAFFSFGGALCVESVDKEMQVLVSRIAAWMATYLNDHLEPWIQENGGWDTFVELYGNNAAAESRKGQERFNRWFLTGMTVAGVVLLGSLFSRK
Chain of Apoptosis regulator Bcl-2 (Homo sapiens) (P10415 whole entry): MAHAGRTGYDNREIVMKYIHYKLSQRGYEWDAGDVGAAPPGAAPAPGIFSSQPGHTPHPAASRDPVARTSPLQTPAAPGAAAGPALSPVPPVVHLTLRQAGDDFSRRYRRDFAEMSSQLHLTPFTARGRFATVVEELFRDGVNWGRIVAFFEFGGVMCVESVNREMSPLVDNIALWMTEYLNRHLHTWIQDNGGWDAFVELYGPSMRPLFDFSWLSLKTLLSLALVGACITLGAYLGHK

Turning to `CNC(=O)CC#N`, the Kd in [1] (read-out: Kd) was 8.27 µM; in data set [1] (read-out: pKd (converted)), 8.32 µM.
Turning to `CCC(C)(C)c1ccc(Oc2ccc3c(=C(C#N)C#N)c(=O)c4cccc2c43)cc1`, the Kd in data set [1] (read-out: Kd) and in data set [1] (read-out: pKd (converted)) was 1.45 µM each time.
In the case of `O=C1C(=O)c2cccc3cccc1c23` [ACENAPHTHOQUINONE], the Kd was 325 µM in data set [1] (read-out: Kd) and 324 µM in data set [1] (read-out: pKd (converted)).
`N#CC(C#N)=c1c(=O)c2cccc3cccc1c32`: the Kd in data set [1] (read-out: Kd) is 52.3 µM; in [1] (read-out: pKd (converted)), 52.5 µM; in data set [2], 51.4 µM.
For the molecule `COc1ccc(Oc2ccc3c(=C(C#N)C#N)c(=O)c4cccc2c43)cc1`, the values for the Kd in data set [1] (read-out: Kd) and in data set [1] (read-out: pKd (converted)) were 4.93 µM and 4.9 µM, respectively.
For `NC(=O)c1ccccc1C(=O)c1ccc(Sc2ccc(Cl)cc2)c([N+](=O)[O-])c1`, the Ki in [3] is 0.5 µM.
As to `CCCNC(=O)CC#N`, the Kd in data set [1] (read-out: Kd) was 4.28 µM; in data set [1] (read-out: pKd (converted)), 4.27 µM.
As for `N#CC1=C2C(=NC1=O)c1cccc3cccc2c13`, the Kd is 1.83 µM in data set [1] (read-out: Kd) and 1.82 µM in [1] (read-out: pKd (converted)).
As to `N#CCC(N)=O` [CYANOACETAMIDE], the Kd in data set [1] (read-out: Kd) is 13.5 µM; in data set [1] (read-out: pKd (converted)), 13.5 µM; in [2], over 1000 µM.
`Cc1cc2c(C(C)C)c(O)c(O)c(C=O)c2c(O)c1-c1c(C)cc2c(C(C)C)c(O)c(O)c(C=O)c2c1O` [GOSSYPOL]: the Kd in data set [1] (read-out: Kd) was 2.65 µM; in [1] (read-out: pKd (converted)) it was 2.63 µM.
In the same order, the values of `CCNC(=O)CC#N` are 6.65 µM and 6.61 µM.
The matching figures for `N#C/C(=C\c1ccccc1)C(N)=O`: 2.21 µM and 2.19 µM.
For the molecule `COC1=CC(c2cc3ccccc3[nH]2)=N/C1=C/c1[nH]cc(C)c1C`, in data set [3], the affinity, expressed as Ki, was 4.69 µM.
The same measure, in the same setting: the figure for `O=C(Nc1cc(S(=O)(=O)c2ccc(Cl)cc2)ccc1Cl)c1cc(Cl)cc(Br)c1O` is 4.1 µM.
In the case of `CC(C)c1ccc(Oc2ccc3c(=C(C#N)C#N)c(=O)c4cccc2c43)cc1`, the Kd was 3.71 µM in data set [1] (read-out: Kd) and 3.72 µM in data set [1] (read-out: pKd (converted)).
For `N#C/C(=C\C=C\c1ccccc1)C(N)=O`, the values for the Kd in data set [1] (read-out: Kd), in data set [1] (read-out: pKd (converted)) and in data set [2] were 1.06 µM, 1.07 µM and 46.2 µM, respectively.
For `C1CSCCN1` [THIOMORPHOLINE], the Kd in data set [1] (read-out: Kd) was over 1000 µM.
`CCCC(CSc1ccccc1)Nc1ccc(S(=O)(=O)NC(=O)c2ccc(N3CCN(Cc4ccccc4-c4ccc(Cl)cc4)CC3)cc2)cc1[N+](=O)[O-]` (configuration not stated) showed a Ki in data set [3] of 0.021 µM.
As to `N#CCC(=O)NCc1ccccc1`, the Kd is 1.58 µM in data set [1] (read-out: Kd), 1.58 µM in data set [1] (read-out: pKd (converted)) and 90.8 µM in [2].
In turn, `N#Cc1c(-c2ccc3c(c2)OCO3)cc(-c2ccccc2O)[nH]c1=O` displayed a Ki in data set [3] of 5.1 µM.
On to `N#CC(C#N)=c1c(=O)c2cccc3c(Oc4ccc(Cl)cc4)ccc1c32`, for which the Kd in data set [1] (read-out: Kd) is 4.24 µM; in data set [1] (read-out: pKd (converted)), 4.27 µM.
With `N#C/C(=C\C=C\c1ccccc1)C(=O)NCc1ccccc1`, the “Ratio IC50” value in data set [4] is listed as 100. In addition, the figures for the solubility in data set [5] and in data set [6] were 200 µg/mL and 4000 µg/mL (≈ 13.9 mM), respectively. The values for the Kd in data set [1] (read-out: Kd), in data set [1] (read-out: pKd (converted)) and in [2] were 0.16 µM, 0.158 µM and 6.72 µM, respectively. Further, the result in data set [7] was Active. Moreover, the result in data set [8] was inactive. The IC50 in [9] is 0.38 µM; in data set [10], 3.2 µM; in data set [11], 5.4 µM; in [12], 47.2 µM.

As a reminder, the Ki is a dissociation constant, usually derived from enzyme kinetics or from competition with a known ligand. Lower therefore signals tighter binding. The term solubility denotes how much of the substance goes into solution per volume. The term IC50 denotes the concentration needed to halve the response being measured. A higher IC50 goes with lower potency.

The values are drawn from ChEMBL document CHEMBL2331511, “Novel soluble myeloid cell leukemia sequence 1 (Mcl-1) inhibitor (E,E)-2-(benzylaminocarbonyl)-3-styrylacrylonitrile (4g) developed using a fragment-based approach” (Eur J Med Chem, 2013).
